ChEMBL document CHEMBL4385665, “Synthesis of N-arylindazole-3-carboxamide and N-benzoylindazole derivatives and their evaluation against α-MSH-stimulated melanogenesis” (Bioorg Med Chem Lett, 2019)
pIC50: −log10 of the molar value.

What was measured:
[1] = system: B16; experiment: Inhibition of alpha-MSH-stimulated melanogenesis in mouse B16 cells assessed as reduction in melanin production incubated for 3 days; format: functional, cell-based; settings: B16, 72 h
Outline: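 B16 melanoma cells stimulated with α-MSH (100nM) and incubated with test agent for three days. Melanin released into the culture medium was quantified by sample absorbance against a synthetic melanin standard, and IC50 values were derived from inhibition of melanin formation.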

[2] = system: B16; experiment: Potency index, ratio of IC50 for arbutin to IC50 for test compound for inhibition of alpha-MSH-stimulated melanogenesis in mouse B16 cells assessed as reduction in melanin production incubated for 3 days; format: functional

Structure (SMILES)	pIC50 [1]	Ratio IC50 [2]
COc1ccc(NC(=O)c2n[nH]c3ccccc23)cc1	4.70	
COC(=O)c1ccc(NC(=O)c2n[nH]c3ccccc23)cc1	4.16	
COc1ccccc1NC(=O)c1n[nH]c2ccccc12	4.80	4
COc1cccc(NC(=O)c2n[nH]c3ccccc23)c1	4.44	
Cc1cccc(NC(=O)c2n[nH]c3ccccc23)c1	4.82	
Cc1ccc(NC(=O)c2n[nH]c3ccccc23)cc1	4.42	
O=C(Nc1ccc(Cl)cc1)c1n[nH]c2ccccc12	4.03	
O=C(c1ccccc1Cl)n1ncc2cc([N+](=O)[O-])ccc21	5.15	9
O=C(c1ccccc1)n1ncc2cc([N+](=O)[O-])ccc21	4.29	
O=C(Nc1ccc(O)cc1)c1n[nH]c2ccccc12	4.74	
O=C(Nc1ccccc1O)c1n[nH]c2ccccc12	4.68	
O=C(Nc1cccc(O)c1)c1n[nH]c2ccccc12	4.46	
O=C(c1ccccc1)n1ncc2cc([N+](=O)[O-])c(Br)cc21	4.49	
Cc1cccc(C(=O)n2ncc3cc([N+](=O)[O-])c(Br)cc32)c1	4.55	
O=C(Cc1cccs1)n1ncc2cc([N+](=O)[O-])ccc21	4.26	
O=C(c1ccccc1Cl)n1ncc2cc([N+](=O)[O-])c(Br)cc21	4.60	4
O=C(Nc1ccc(C(F)(F)F)cc1)c1n[nH]c2ccccc12	4.82	4
O=C(Nc1ccc(OC(F)(F)F)cc1)c1n[nH]c2ccccc12	4.89	5
O=C(c1ccc(Cl)cc1)n1ncc2cc([N+](=O)[O-])ccc21	4.22	
Cc1cccc(C(=O)n2ncc3cc([N+](=O)[O-])ccc32)c1	4.11	
O=C(Nc1ccccc1)c1n[nH]c2ccccc12	4.40	
OC[C@H]1O[C@@H](Oc2ccc(O)cc2)[C@H](O)[C@@H](O)[C@@H]1O [ARBUTIN]	4.19	
